pIC50: −log10 of the molar value.
Assays:
[1] = Lipophilicity, log Kw of the compound by reversed-phase UHPLC analysis; format: physicochemical; details: water/acetonitrile
In short: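 Binary elution with water and acetonitrile, each containing 0.1% formic acid. Detection by UV at 254 nm and by negative/positive ESIMS selected ion monitoring.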

[2] = Antioxidant activity assessed as DPPH radical scavenging activity at test compound/DPPH volume ratio 1:1 after 1 hr by UV-spectrophotometric method; format: functional
In short: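 DPPH 200 µM in methanol. Antioxidant stocks were 1 mM in methanol, diluted to 2–200 µM. The reaction was started by adding 1 mL DPPH solution to 1 mL antioxidant solution (1:1). Samples were incubated 1 h, an interval chosen from a time-course study.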

[3] = Antioxidant activity assessed as DPPH radical scavenging activity at test compound/DPPH volume ratio 3:1 incubated under dark condition for 30 mins by spectrophotometric method; format: functional
[4] = Lipophilicity, log P of the compound; format: physicochemical; details: octanol/water

SMILES | logKw [1] | pIC50 [2] | also measured
COc1cc(C[C@H]2C(=O)OC[C@@H]2[C@H](O)c2ccc(O)c(OC)c2)ccc1O [HYDROXYMATAIRESINOL] | 1.49 | 4.70 | –
Cc1cc(C(C)(C)C)c(O)c(C(C)(C)C)c1 [BUTYLATED HYDROXYTOLUENE] | – | 4.47 | –
Cc1c(C)c2c(c(C)c1O)CC[C@@](C)(CCC[C@H](C)CCC[C@H](C)CCCC(C)C)O2 (racemic) [ALPHA-TOCOPHEROL] | – | 4.63 | –
CCCCCCCCCCCCCCCCCC(=O)O[C@H](c1ccc(O)c(OC)c1)[C@H]1COC(=O)[C@@H]1Cc1ccc(O)c(OC)c1 | 5.43 | – | –
O=C1O[C@H]([C@@H](O)CO)C(O)=C1O [ASCORBIC ACID] | – | 4.69 | pIC50 [3]: 4.90
CCCCCCCCCCCCCCCCCC(=O)O[C@@H](c1ccc(O)c(OC)c1)[C@H]1COC(=O)[C@@H]1Cc1ccc(O)c(OC)c1 | 5.5 | – | –
CCCCCCCCOC(=O)c1cc(O)c(O)c(O)c1 [OCTYL_GALLATE] | – | – | logP [4]: 4.1

Now from value to compound, other results behind:

logKw [1] | pIC50 [2] | SMILES | also measured
3.68 | – | CCCCCCCCCCCC(=O)O[C@@H](c1ccc(O)c(OC)c1)[C@H]1COC(=O)[C@@H]1Cc1ccc(O)c(OC)c1 | –
3.12 | – | CCCCCCCC(=O)O[C@@H](c1ccc(O)c(OC)c1)[C@H]1COC(=O)[C@@H]1Cc1ccc(O)c(OC)c1 | –
– | 4.61 | CCCCCCCCCCCC(=O)OC(c1ccc(O)c(OC)c1)[C@H]1COC(=O)[C@@H]1Cc1ccc(O)c(OC)c1 (stereo partly specified) | –
– | 4.62 | CCCCCCCC(=O)OC(c1ccc(O)c(OC)c1)[C@H]1COC(=O)[C@@H]1Cc1ccc(O)c(OC)c1 (stereo partly specified) | –
3.06 | – | CCCCCCCC(=O)O[C@H](c1ccc(O)c(OC)c1)[C@H]1COC(=O)[C@@H]1Cc1ccc(O)c(OC)c1 | –
3.63 | – | CCCCCCCCCCCC(=O)O[C@H](c1ccc(O)c(OC)c1)[C@H]1COC(=O)[C@@H]1Cc1ccc(O)c(OC)c1 | –
– | 4.60 | CCCCCCCCCCCCCCCCCC(=O)OC(c1ccc(O)c(OC)c1)[C@H]1COC(=O)[C@@H]1Cc1ccc(O)c(OC)c1 (stereo partly specified) | –

Reference: ChEMBL document CHEMBL4190210, “Derivatives of the Lignan 7'-Hydroxymatairesinol with Antioxidant Properties and Enhanced Lipophilicity” (J Nat Prod, 2017)
